# NR2E3 ag-1: inhibitors of NR2E3-RetCOR corepressor binding, primary screen, NR2E3 agonist project, biochemical, TR-FRET, GST-NR2E3, biotin-RetCOR | Photoreceptor-specific nuclear receptor (Homo sapiens), Q9Y5X4 | 1536-well | inhibition of corepressor binding, % at 4.78 µM | 320,000 tested, 0.12% active | AID 2300, 2010;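 active means percent inhibition above the cutoff of mean plus 3 SD of all tested compounds, set per screening campaign, cut at about 20% in these data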;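 further: 0% = DMSO wells and 100% = biotin wells as full block of FRET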
#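 Material: NR2E3–RetCOR corepressor complex / Incubation: Compound–protein incubation for 5 h at 4 °C / Dosing: compound at 4.8 µM, single dose / Detection: time-resolved FRET / Benchmarks: high control biotin, low control 0.6% DMSO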
# GalR3 antag: GalR3 antagonists in HEK293 cells, primary screen, cell-based, fluorescence readout; inhibition, % at 3 µM; AID 651719, 2012; Galanin receptor type 3 (Homo sapiens), O60755; 360,000 tested, 0.44% active; HEK293 GalR3-CNG cAMP membrane potential fluorescence; galR3 body fused to GalR1 C-terminus;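 active means inhibition above the screen-wide average plus 3 SD, cut at about 13% in these data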;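 further: forskolin and galanin both at EC90 stimulate the cells; cAMP rise reported by CNG channel membrane potential dye signal; 0% = forskolin plus galanin with DMSO and 100% = forskolin alone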
# Target sequence (O60755 1-299 limits assumed): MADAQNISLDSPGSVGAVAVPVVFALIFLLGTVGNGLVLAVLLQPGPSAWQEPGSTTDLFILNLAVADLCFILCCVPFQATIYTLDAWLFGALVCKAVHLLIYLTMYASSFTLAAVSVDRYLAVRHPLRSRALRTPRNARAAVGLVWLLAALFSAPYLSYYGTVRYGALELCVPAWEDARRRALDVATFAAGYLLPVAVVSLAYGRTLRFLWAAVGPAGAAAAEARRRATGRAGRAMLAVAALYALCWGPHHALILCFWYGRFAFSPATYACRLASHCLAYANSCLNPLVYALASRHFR
# V-ATPase pHluor: regulators of yeast V-ATPase proton pumping, primary screen, pHLuorin cytosolic pH fluorescence | AID 504577, 2011 | response, % at 10 µM | S. cerevisiae | 350,000 tested, 0.37% active; in the data active means response mostly above about 7.3%, no sharp cut-off; inactive means mostly below about 5.4%; further: actives read high
# GAA850 FXN act: FXN promoter activators, primary screen, cell-based, luciferase luminescence, HEK293 lucGAA850. 360,000 tested, 0.56% active. HEK293 lucGAA850 FXN promoter luciferase reporter, 24 h; percent of 10 µM SAHA response. activation, % at 6 µM;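 active means activation above the average of all compounds screened plus 3 SD, cutoff fixed separately per campaign, cut at about 7.5% in these data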;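 further: 0% = DMSO wells and 100% = 10 µM SAHA wells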
# HIV Env fusion: inhibitors of HIV-1 Env-driven cell-cell fusion, primary screen, HeLa-JRFL effector, CEM21 target cells, luciferase; inhibition, % at 12.3 µM; 360,000 tested, 1.1% active; AID 651610, 2012;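 active means mean replicate inhibition score of at least 50 and every replicate individually at or above 50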;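 further: 0% = plate neutral controls and 100% = maraviroc near 300 nM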
# NR2E3 ag-2: NR2E3 agonists in two-hybrid cells, primary screen, cell-based, luminescence, CHO-S, Gal4-NCOR/VP16-NR2E3. luciferase. inhibition of corepressor binding, % at 3.98 µM. 360,000 tested, 0.35% active;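 active means inhibition above the mean of all tested compounds plus 3 SD, cut at about 70% in these data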;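 further: 0% = DMSO with NR2E3 transfected cells and 100% = cells lacking NR2E3 construct; higher means lower luciferase signal from less NR2E3 corepressor binding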
# * = called active by the depositor; i = inactive; · = not tested or not shown; [ ] = remark or other dose. A selection: hits, their analogues and other compounds. The true share with any hit is near 2.2%.
SMILES,NR2E3 ag-1,GalR3 antag,V-ATPase pHluor,GAA850 FXN act,HIV Env fusion,NR2E3 ag-2
CN(C)C(=O)C[C@@H]1C[C@H]2c3cc(NC(=O)NC4CCCC4)ccc3O[C@H]2[C@@H](CO)O1,·,·,·,·,3.8[16.7 µM],·
C[C@@H]1CN([C@@H](C)CO)C(=O)Cc2cc(NS(=O)(=O)c3ccccc3)ccc2O[C@H]1CN(C)C(=O)Nc1ccc(C(F)(F)F)cc1,·,·,·,·,3.2[16.7 µM],·
Cc1noc(C)c1S(=O)(=O)Nc1ccc2c(c1)CC(=O)N([C@H](C)CO)C[C@@H](C)[C@H](CN(C)C(=O)Nc1ccc3c(c1)OCO3)O2,·,·,·,·,-7.7[16.7 µM],·
CC1=CC(C)(C)Nc2ccc(OC(=O)CN3C(=O)c4cccc5cccc(c45)C3=O)cc21,-0.2,-8.9,-5.9,2.0,40.9,-29.4
C[C@@H]1CN([C@H](C)CO)C(=O)Cc2cc(NS(C)(=O)=O)ccc2O[C@H]1CN(C)Cc1ccccc1,·,·,·,·,-6.4[16.7 µM],·
S=C(c1ccc(-c2ccccc2)cc1)N1CCOCC1,0.3,-11.0,-3.8,-7.0,63.4*,-26.9
CCCC(=O)Nc1ccc2c(c1)C(=O)N(C)[C@@H]1CC[C@@H](CC(=O)N3CCc4ccccc4C3)O[C@@H]1CO2,·,·,·,·,-8.9[16.7 µM],·
COC(=O)C1=C(C)N(C)C(=NCc2ccc3c(c2)OCO3)NC1c1ccc(C(F)(F)F)cc1 (stereo not drawn),·,-5.5,·,·,57.2*,·
CCC(=O)NCCc1nc(-c2ccccc2)no1,0.6,1.7,-3.5,-0.7,60.2*,-10.1
CC(NCCC(Cc1ccccc1)c1ccco1)c1ccccc1 (stereo not drawn),2.8,-7.2,-2.2,-3.2,13.9,5.3
O=C1NC(=S)S/C1=C\C=C\c1ccc([N+](=O)[O-])o1,·,-6.2,54.0*,-9.8,i,44.6
CC(C)C#Cc1cnc2c(c1)C(=O)N([C@H](C)CO)C[C@H](C)[C@H](CN(C)Cc1ccc3c(c1)OCO3)O2,·,·,·,·,-23.9[16.7 µM],·
CCOC(=O)c1ccc(NC2c3ncccc3C(=O)N2Cc2ccc(F)cc2)cc1 (stereo not drawn),-1.2,-6.6,2.9,7.1,93.3*,-3.9
C[C@H]1CCCCO[C@H](CN(C)S(=O)(=O)c2ccccc2)[C@@H](C)CN([C@@H](C)CO)C(=O)c2cc(NS(C)(=O)=O)ccc2O1,·,·,·,·,6.3[16.7 µM],·
C[C@H]1CCCCO[C@@H](CN(C)Cc2ccccc2)[C@@H](C)CN([C@@H](C)CO)C(=O)c2cc(NC(=O)Nc3ccccc3)ccc2O1,·,·,·,·,68.9*[16.7 µM],·
CCCc1ccc(-c2cc(C(=O)NN3CCOCC3)c3ccccc3n2)cc1,1.5,-4.5,-9.3,8.3*,-96.1,-66.0
O=C(CSC1CN(C(c2ccccc2)c2ccccc2)C1)N/N=C/c1ccc(Cl)cc1Cl,2.8,-2.5,1.7,2.1,65.0*,-3.0
CCc1cccc(NS(=O)(=O)c2ccc3c(c2)oc(=O)n3C)c1,-1.3,-5.4,-2.9,-1.0,18.2,21.3
C[C@@]12C(=O)N(c3cccc(F)c3)C(=O)N1[C@H](c1ccc(F)cc1)[C@@H]1C(=O)N(C3CCCCC3)C(=O)[C@@H]12,4.0,·,-3.1,13.8*,·,-7.7
CCN(CC)S(=O)(=O)c1cccc(NC(=O)c2ccc(-n3nc(C)cc3C)cc2)c1,-2.3,-12.2,1.1,-3.6,66.8*,-19.0
Cc1cccc(C)c1NC(=O)C1(C)CN(S(C)(=O)=O)CC(=O)N1CCc1ccccc1F (stereo not drawn),·,0.7,·,·,57.3*,·
CO[C@H]1CN(C)C(=O)c2ccc(NC(=O)C3CC3)cc2OC[C@H](C)N(Cc2cc(F)ccc2F)C[C@@H]1C,·,·,·,·,80.8*[16.7 µM],·
Cc1ccc2c(C)nc(Nc3nc(CSc4nnnn4-c4ccccc4)cc(=O)[nH]3)nc2c1,0.3,-2.9,1.6,-0.3,69.7*,12.8

# Bioassay records deposited in PubChem BioAssay by several laboratories.
